{"source": "ChEMBL document CHEMBL5029154", "about": "“Design, Synthesis, and Biological Evaluation of Organic Nitrite (NO2-) Donors as Potential Anticerebral Ischemia Agents” (J Med Chem, 2021)", "key": {"[1]": {"test": "Drug metabolism assessed as nitric oxide release in presence of bovine plasma at 200 uM measured after 1 hr by Griess reagent based assay", "type": "ADME, cell-free, Bos taurus", "conditions": "cattle"}, "Cortical neurone [2]": {"system": "Cortical neurone", "test": "Neuroprotective activity against in OGD/R-induced Sprague-Dawley rat cortical neuron injury assessed as cell viability pretreated at 1.8 uM for 24 hrs followed by subjected to OGD for 2 hrs measured after 24 hrs under normoxic condition", "type": "functional, tissue-based", "procedure,_shortened": "(§1)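 Cortical neurons were isolated from SD rat cortex by enzymatic digestion, plated on poly-lysine in 10% FBS DMEM, and pretreated 24 h at 1.8 μM in basal medium with 2% B27. OGD was run in glucose/FBS-free DMEM under 1% O₂, followed by 24 h reoxygenation in 10% FBS DMEM. Viability was read by MTT; apoptosis was also assessed. Three independent experiments.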"}, "Cortical neurone [3]": {"system": "Cortical neurone", "test": "Induction of Nrf2 protein level in OGD/R-induced rat primary cortical neuron pretreated at 1.8 uM for 24 hrs followed by subjected to OGD for 2 hrs measured after 24 hrs under normoxic condition by Western blot analysis", "type": "functional, tissue-based", "procedure,_shortened": "(§2)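 Primary rat cortical neurons were pretreated with 1.8 μM compound for 24 h, given 2 h OGD, then 24 h normoxic culture. Nrf2, HO-1 and NQO1 mRNA were measured by RT-qPCR. Cytoplasmic and nuclear protein (30 μg/lane) were blotted for Nrf2, with lamin A and β-actin as references, and quantified by densitometry as the nuclear:cytoplasmic ratio. Three independent experiments, mean ± SD.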"}, "[4]": {"test": "Neuroprotective activity against in OGD/R-induced rat cortical neuron apoptosis assessed as late apoptotic cells pretreated at 1.8 uM for 24 hrs followed by subjected to OGD for 2 hrs measured after 24 hrs under normoxic condition by PI/FITC-H staining based flow cytometry (reference value: 6.31%)", "type": "functional, Cortical neurone"}, "[5]": {"test": "Neuroprotective activity against in OGD/R-induced rat cortical neuron apoptosis assessed as necrotic cells pretreated at 1.8 uM for 24 hrs followed by subjected to OGD for 2 hrs measured after 24 hrs under normoxic condition by PI/FITC-H staining based flow cytometry (reference value: 3.68%)", "type": "functional, Cortical neurone"}, "[6]": {"test": "Neuroprotective activity against in OGD/R-induced rat primary cortical neuron apoptosis assessed as viable cells pretreated at 1.8 uM for 24 hrs followed by subjected to OGD for 2 hrs measured after 24 hrs under normoxic condition by PI/FITC-H staining based flow cytometry (reference value: 31.55%)", "type": "functional", "conditions": "Cortical neurone, read-out: Activity", "procedure,_shortened": "as §1"}, "Cortical neurone [7]": {"system": "Cortical neurone", "test": "Induction of NQO1 mRNA transcript level in OGD/R-induced rat primary cortical neuron pretreated at 1.8 uM for 24 hrs followed by subjected to OGD for 2 hrs measured after 24 hrs under normoxic condition by RT-qPCR analysis", "type": "functional, tissue-based", "procedure,_shortened": "as §2"}, "[8]": {"test": "Neuroprotective activity against in OGD/R-induced rat cortical neuron apoptosis assessed as early apoptotic cells pretreated at 1.8 uM for 24 hrs followed by subjected to OGD for 2 hrs measured after 24 hrs under normoxic condition by PI/FITC-H staining based flow cytometry (reference value: 58.46%)", "type": "functional, Cortical neurone"}, "Cortical neurone [9]": {"system": "Cortical neurone", "test": "Induction of HO-1 mRNA transcript level in OGD/R-induced rat primary cortical neuron pretreated at 1.8 uM for 24 hrs followed by subjected to OGD for 2 hrs measured after 24 hrs under normoxic condition by RT-qPCR analysis", "type": "functional, tissue-based", "procedure,_shortened": "as §2"}, "Cortical neurone [10]": {"system": "Cortical neurone", "test": "Effect on Nrf2 mRNA transcript level in OGD/R-induced rat primary cortical neuron pretreated at 1.8 uM for 24 hrs followed by subjected to OGD for 2 hrs measured after 24 hrs under normoxic condition by RT-qPCR analysis", "type": "functional, tissue-based", "procedure,_shortened": "as §2"}, "HUVEC": {"system": "HUVEC", "test": "Angiogenesis activity in HUVEC cells assessed as increase in tube formation at 1.8 uM measured after 8 hrs by inverted microscopy", "type": "functional, cell-based", "conditions": "Homo sapiens", "procedure,_shortened": "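Early-passage HUVECs (passages 2–6), grown in DMEM with 10% FBS, glutamine, pyruvate and antibiotics, were seeded at 8 × 10⁴ cells/well on Matrigel. They were exposed to vehicle or compound for 8 h at 37 °C, 5% CO₂. Tubes were counted under an inverted microscope.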"}, "Cortical neurone [11]": {"system": "Cortical neurone", "test": "Neuroprotective activity against in OGD/R-induced rat cortical neuron cytotoxicity assessed as decrease in cell viability pretreated at 1.8 uM for 24 hrs followed by subjected to OGD for 2 hrs measured after 24 hrs under normoxic condition by MTT assay", "type": "functional, tissue-based", "procedure,_shortened": "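Primary rat cortical neurons from enzymatically digested cortex, plated on poly-lysine in DMEM/10% FBS for 4 h. Pretreated 24 h in neuron basal medium with 2% B27, then glucose/FBS-free DMEM at 1% O2. Returned to 10% FBS DMEM under normoxia for 24 h. Viability by MTT; three independent experiments, mean SD.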"}}, "note": "Active and inactive are the calls of the source. No cut-off for these calls is given here."}
{"smiles": "N#C/C(=C\\c1ccccc1)C[N+](=O)[O-]", "values": [{"measurement": "Drug metabolism", "setting": "[1]", "result": "Metabolite_Detected"}, {"measurement": "Activity", "setting": "Cortical neurone [2]", "result": "Active"}]}
{"smiles": "CC(C)(C)c1cc(O)ccc1O", "note": "[E319]", "values": [{"measurement": "Activity", "setting": "Cortical neurone [3]", "result": "Active"}, {"measurement": "Activity", "setting": "[4]", "result": 1.4, "unit": "%"}, {"measurement": "Activity", "setting": "[5]", "result": 0.84, "unit": "%"}, {"measurement": "viability at 1.8 µM", "setting": "[6]", "result": 84, "unit": "%"}, {"measurement": "Activity", "setting": "Cortical neurone [7]", "result": "Active"}, {"measurement": "Activity", "setting": "[8]", "result": 13.91, "unit": "%"}, {"measurement": "Activity", "setting": "Cortical neurone [9]", "result": "Active"}, {"measurement": "Activity", "setting": "Cortical neurone [10]", "result": "inactive"}]}
{"smiles": "O=C1CCCC=C1C[N+](=O)[O-]", "values": [{"measurement": "Drug metabolism", "setting": "[1]", "result": "Metabolite_Detected"}]}
{"smiles": "C/C(=C\\c1ccccc1)C(=O)c1ccccc1", "values": [{"measurement": "Activity", "setting": "Cortical neurone [3]", "result": "Active"}, {"measurement": "Activity", "setting": "HUVEC", "result": "inactive"}]}
{"smiles": "O=N[O-].[Na+]", "note": "[SODIUM NITRITE]", "values": [{"measurement": "Activity", "setting": "Cortical neurone [3]", "result": "inactive"}, {"measurement": "Activity", "setting": "[4]", "result": 2.47, "unit": "%"}, {"measurement": "Activity", "setting": "[5]", "result": 0.51, "unit": "%"}, {"measurement": "viability at 1.8 µM", "setting": "[6]", "result": 46.9, "unit": "%"}, {"measurement": "Activity", "setting": "[8]", "result": 50.12, "unit": "%"}, {"measurement": "Activity", "setting": "Cortical neurone [11]", "result": "inactive"}, {"measurement": "Activity", "setting": "Cortical neurone [10]", "result": "inactive"}]}
{"smiles": "COC(=O)/C(=C/c1ccccc1)C[N+](=O)[O-]", "values": [{"measurement": "Drug metabolism", "setting": "[1]", "result": "Metabolite_Detected"}, {"measurement": "Activity", "setting": "Cortical neurone [2]", "result": "Active"}]}
{"smiles": "O=[N+]([O-])C/C(=C\\c1ccccc1)[N+](=O)[O-]", "values": [{"measurement": "Drug metabolism", "setting": "[1]", "result": "Metabolite_Detected"}, {"measurement": "Activity", "setting": "Cortical neurone [2]", "result": "Active"}]}
